The structures appear in SMILES notation.

Data set [1] in a line: Drug metabolism in human intestinal microsomes assessed as UGT1A9/2B7-mediated unbound intrinsic glucuronidation clearance at 1 uM after 30 to 60 mins by LC-MS/MS analysis in presence of 1% bovine serum albumin. The format is ADME, Intestine.
Data set [2] in a line: Clearance in iv dosed human. The format is ADME, organism-based. The following applies: in vivo.
Data set [3] in a line: Renal clearance in human. The following applies: in vivo. The format is ADME, organism-based, Kidney.
Data set [4] deals with Liver microsome. The data set can be described thus: Fraction metabolized glucuronidation in human liver microsomes in presence of UDP-glucuronosyltransferase. Format: ADME. (In general: Liver microsomes are a subcellular fraction often used to study metabolism.)
Data set [5] has as its system Liver microsome. The data set can be described thus: Fraction metabolized glucuronidation in human liver microsomes in presence of UDP-glucuronosyltransferase and bovine serum albumin. Format: ADME.
Data set [6] in a line: Fraction unbound in human liver microsomes at 1 uM after 30 to 60 mins by LC-MS/MS analysis. Format: ADME.
A short description of data set [7]: Fraction unbound in human kidney microsomes at 1 uM after 30 to 60 mins by LC-MS/MS analysis. The format is ADME.
Data set [8] can be described thus: Fraction unbound in human intestinal microsomes at 1 uM after 30 to 60 mins by LC-MS/MS analysis. Format: ADME, Intestine, Microsome.
Data set [9] relates to Liver microsome. Description: Fraction unbound in human liver microsomes at 1 uM after 30 to 60 mins by LC-MS/MS analysis in presence of 1% bovine serum albumin. Format: ADME. The following applies: microsomes, 1 µM.
Data set [10] has as its system Liver microsome. The data set can be described thus: Unbound intrinsic glucuronidation clearance in human liver microsomes at 1 uM after 30 to 60 mins by LC-MS/MS analysis in presence of UDP-glucuronosyltransferase. Format: ADME. Put shortly: (§1)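 Alamethicin-activated pooled microsomes (HLM 150 donors; HKM 8; HIM 18). Drug at 1 μM final, preincubated 5 min at 37°C in 0.1 M phosphate pH 7.1 with 3.45 mM MgCl2, 1.15 mM EDTA, 115 μM saccharic acid lactone. Started with […] cofactor (5 mM final), 30–60 min. Cofactor-free controls. Parent depletion by LC-MS/MS, single-exponential k. Corrected by HLM-dialysis fu,inc. Duplicates; n=3 (HIM n=1).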

In data set [11] the test system is Liver microsome. The data set can be described thus: Unbound intrinsic glucuronidation clearance in human liver microsomes at 1 uM after 30 to 60 mins by LC-MS/MS analysis in presence of UDP-glucuronosyltransferase and 1% bovine serum albumin. Format: ADME.
Data set [12] in a line: Unbound intrinsic glucuronidation clearance in human kidney microsomes at 1 uM after 30 to 60 mins by LC-MS/MS analysis in presence of UDP-glucuronosyltransferase. Format: ADME, microsome. Put shortly: as §1
Data set [13] is described as follows: Drug metabolism in human intestinal microsomes assessed as UGT1A9/2B7-mediated unbound intrinsic glucuronidation clearance at 1 uM after 30 to 60 mins by LC-MS/MS analysis. Format: ADME, Intestine.
A short description of data set [14]: Unbound intrinsic glucuronidation clearance in human kidney microsomes at 1 uM after 30 to 60 mins by LC-MS/MS analysis in presence of UDP-glucuronosyltransferase and 1% bovine serum albumin. Format: ADME, microsome.
A short description of data set [15]: Unbound intrinsic glucuronidation clearance in human intestinal microsomes at 1 uM after 30 to 60 mins by LC-MS/MS analysis in presence of UDP-glucuronosyltransferase. Format: ADME, Intestine, Microsome. The method, boiled down:
as §1

Data set [16] can be described thus: Unbound intrinsic glucuronidation clearance in human intestinal microsomes at 1 uM after 30 to 60 mins by LC-MS/MS analysis in presence of UDP-glucuronosyltransferase and 1% bovine serum albumin. The format is ADME, Intestine, Microsome.
The nature of data set [17]: Drug metabolism in human liver microsomes assessed as UGT1A9/2B7-mediated unbound intrinsic glucuronidation clearance at 1 uM after 30 to 60 mins by LC-MS/MS analysis. Format: ADME.
Data set [18] is described as follows: Drug metabolism in human kidney microsomes assessed as UGT1A9/2B7-mediated unbound intrinsic glucuronidation clearance at 1 uM after 30 to 60 mins by LC-MS/MS analysis. The format is ADME.
Data set [19] can be described thus: Drug metabolism in human liver microsomes assessed as UGT1A9/2B7-mediated unbound intrinsic glucuronidation clearance at 1 uM after 30 to 60 mins by LC-MS/MS analysis in presence of 1% bovine serum albumin. Format: ADME.
Data set [20] is described as follows: Drug metabolism in human kidney microsomes assessed as UGT1A9/2B7-mediated unbound intrinsic glucuronidation clearance at 1 uM after 30 to 60 mins by LC-MS/MS analysis in presence of 1% bovine serum albumin. Format: ADME.
In data set [21] the target is T1, UDP-glucuronosyltransferase 1A1 (Homo sapiens, UniProt P22309).
T1 sequence (P22309 whole entry): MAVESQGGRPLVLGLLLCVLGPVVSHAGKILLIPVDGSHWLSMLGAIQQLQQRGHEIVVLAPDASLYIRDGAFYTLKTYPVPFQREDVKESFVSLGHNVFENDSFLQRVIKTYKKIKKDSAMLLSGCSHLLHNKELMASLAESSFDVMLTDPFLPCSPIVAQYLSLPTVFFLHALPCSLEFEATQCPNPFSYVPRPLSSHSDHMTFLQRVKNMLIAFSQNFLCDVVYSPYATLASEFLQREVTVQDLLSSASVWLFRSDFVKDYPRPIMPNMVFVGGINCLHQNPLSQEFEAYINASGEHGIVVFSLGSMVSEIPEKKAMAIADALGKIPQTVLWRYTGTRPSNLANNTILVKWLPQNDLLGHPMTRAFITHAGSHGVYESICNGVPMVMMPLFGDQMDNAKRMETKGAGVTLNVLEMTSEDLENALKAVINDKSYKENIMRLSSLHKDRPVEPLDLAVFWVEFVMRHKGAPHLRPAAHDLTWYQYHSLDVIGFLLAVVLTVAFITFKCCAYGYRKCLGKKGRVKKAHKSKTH
The data set can be described thus: Drug metabolism in human intestinal microsomes assessed as UGT1A1-mediated unbound intrinsic glucuronidation clearance at 1 uM after 30 to 60 mins by LC-MS/MS analysis in presence of 2% bovine serum albumin. Format: ADME, Intestine.

Data set [22] has as its target T1, UDP-glucuronosyltransferase 1A1. The data set can be described thus: Ratio of UGT1A1-mediated unbound intrinsic glucuronidation clearance in human intestinal microsomes to UGT1A1-mediated unbound intrinsic glucuronidation clearance in human liver microsomes at 1 uM in presence of 2% bovine serum albumin. The format is ADME.
The target is the same in data set [23]. The data set can be described thus: Ratio of UGT1A1-mediated unbound intrinsic glucuronidation clearance in human kidney microsomes to UGT1A1-mediated unbound intrinsic glucuronidation clearance in human intestinal microsomes at 1 uM in presence of 2% bovine serum albumin. The format is ADME.
The nature of data set [24]: Fraction unbound in human liver microsomes at 1 uM […] by LC-MS/MS analysis in presence of 2% bovine serum albumin. Format: ADME.
The test system of data set [25] is Liver microsome. The data set can be described thus: Unbound intrinsic glucuronidation clearance in human liver microsomes at 1 uM after 30 to 60 mins by LC-MS/MS analysis in presence of UDP-glucuronosyltransferase and 2% bovine serum albumin. Format: ADME. Put shortly:
(§2)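 Pooled alamethicin-activated human liver, kidney or intestinal microsomes. […] Duplicate incubations of 30–60 min, with no-cofactor controls. Parent depletion read by LC-MS/MS. k from a single-exponential fit, corrected by fu,inc.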

Data set [26] has as its target T1, UDP-glucuronosyltransferase 1A1. Description: Ratio of UGT1A1-mediated unbound intrinsic glucuronidation clearance in human kidney microsomes to UGT1A1-mediated unbound intrinsic glucuronidation clearance in human liver microsomes at 1 uM in presence of 2% bovine serum albumin. Format: ADME.
For data set [27] the target is unchanged. Description: Drug metabolism in human intestinal microsomes assessed as UGT1A1-mediated unbound intrinsic glucuronidation clearance at 1 uM after 30 to 60 mins by LC-MS/MS analysis. Format: ADME, Intestine.
Data set [28] shares this target. Description: Ratio of UGT1A1-mediated unbound intrinsic glucuronidation clearance in human kidney microsomes to UGT1A1-mediated unbound intrinsic glucuronidation clearance in human liver microsomes at 1 uM. The format is ADME.
Data set [29] in a line: Unbound intrinsic glucuronidation clearance in human kidney microsomes at 1 uM after 30 to 60 mins by LC-MS/MS analysis in presence of UDP-glucuronosyltransferase and 2% bovine serum albumin. Format: ADME, microsome. The method, boiled down: as §2
Data set [30] can be described thus: Unbound intrinsic glucuronidation clearance in human intestinal microsomes at 1 uM after 30 to 60 mins by LC-MS/MS analysis in presence of UDP-glucuronosyltransferase and 2% bovine serum albumin. Format: ADME, Intestine, Microsome. Put shortly: as §2
For data set [31], the system named is Liver microsome. The data set can be described thus: Ratio of unbound intrinsic glucuronidation clearance in human liver microsomes in presence of 2% bovine serum albumin to unbound intrinsic glucuronidation clearance in human liver microsomes in absence of bovine serum albumin. Format: ADME. The method, boiled down: (§3)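 Ratios of mean scaled unbound CLint,UGT (per g tissue) between tissues, or between with and without BSA. Microsomal depletion assays at 1 μM, or 5 μM for propofol, in pH 7.1 phosphate at 37°C, read by LC-MS/MS. Kidney and liver n = 3, intestine n = 1, each in duplicate.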

Data set [32] can be described thus: Ratio of unbound intrinsic glucuronidation clearance in human kidney microsomes in presence of 2% bovine serum albumin to unbound intrinsic glucuronidation clearance in human kidney microsomes in absence of bovine serum albumin. The format is ADME, microsome. Put shortly: as §3
The target of data set [33] is T1, UDP-glucuronosyltransferase 1A1. Description: Drug metabolism in human liver microsomes assessed as UGT1A1-mediated unbound intrinsic glucuronidation clearance at 1 uM after 30 to 60 mins by LC-MS/MS analysis. The format is ADME.
Data set [34] shares this target. Description: Drug metabolism in human kidney microsomes assessed as UGT1A1-mediated unbound intrinsic glucuronidation clearance at 1 uM after 30 to 60 mins by LC-MS/MS analysis. Format: ADME.
Data set [35] has the same target. Description: Ratio of UGT1A1-mediated unbound intrinsic glucuronidation clearance in human intestinal microsomes to UGT1A1-mediated unbound intrinsic glucuronidation clearance in human liver microsomes at 1 uM. The format is ADME.
The target is the same in data set [36]. The data set can be described thus: Ratio of UGT1A1-mediated unbound intrinsic glucuronidation clearance in human kidney microsomes to UGT1A1-mediated unbound intrinsic glucuronidation clearance in human intestinal microsomes at 1 uM. Format: ADME.
Data set [37] has the same target. The data set can be described thus: Drug metabolism in human liver microsomes assessed as UGT1A1-mediated unbound intrinsic glucuronidation clearance at 1 uM after 30 to 60 mins by LC-MS/MS analysis in presence of 2% bovine serum albumin. Format: ADME.
Data set [38] shares this target. The data set can be described thus: Drug metabolism in human kidney microsomes assessed as UGT1A1-mediated unbound intrinsic glucuronidation clearance at 1 uM after 30 to 60 mins by LC-MS/MS analysis in presence of 2% bovine serum albumin. The format is ADME.
The target in data set [39] is UDP-glucuronosyltransferase 1A1 (Homo sapiens) (UniProt P22309). The data set can be described thus: Drug metabolism in human intestinal microsomes assessed as UGT1A1-mediated unbound intrinsic glucuronidation clearance at 1 uM after 30 to 60 mins by LC-MS/MS analysis in presence of 2% bovine serum albumin.

As a reminder, the clearance is the rate of elimination divided by the concentration. A lower clearance goes with inefficient removal. Broadly, the fraction unbound is free concentration divided by total concentration. Consider `O=C(O)Cc1ccccc1Nc1c(Cl)cccc1Cl` [DICLOFENAC], for which the CL free worked out at 6.7 mL/min/g in data set [1]; 761 µL/min/mg in data set [10]; 1190 µL/min/mg in data set [11]; 177 µL/min/mg in data set [12]; 1.54 mL/min/g in data set [13]; 543 µL/min/mg in data set [14]. Besides, the CL free in data set [15] was 74.9 µL/min/mg; in data set [16], 325 µL/min/mg; in data set [17], 30.5 mL/min/g; in [18] it was 2.27 mL/min/g; in data set [19] it was 47.4 mL/min/g; in data set [20], 6.95 mL/min/g. The clearance in [2] turned out to be 4.84 mL/min/kg. The CL renal in data set [3] is 0.06 mL/min/kg. Besides, the Drug metabolism came to 0.62 in [4] and 0.65 in [5]. In addition, the fraction unbound at 1 µM in data set [6] worked out at 0.98; in data set [7], 0.99; in data set [8], 0.98. Moreover, the Fu in [9] turned out to be 0.02.

With `O=C1[C@H](CC[C@H](O)c2ccc(F)cc2)[C@@H](c2ccc(O)cc2)N1c1ccc(F)cc1` [EZETIMIBE], the CL free in data set [21] came to 23.8 mL/min/g; in [10], 2930 µL/min/mg; in [25] it was 5180 µL/min/mg; in data set [12] it was 295 µL/min/mg; in data set [27], 8.61 mL/min/g; in [29] it was 495 µL/min/mg. Further, the CL free worked out at 418 µL/min/mg in data set [15]; 1160 µL/min/mg in [30]; 117 mL/min/g in [33]; 3.78 mL/min/g in [34]; 207 mL/min/g in data set [37]; 6.34 mL/min/g in [38]. In addition, the CL free in data set [39] came out at 23.8 mL/min/g. For the same molecule, the Ratio in [22] was 0.115; in [23], 0.266; in data set [26], 0.031; in [28], 0.032; in data set [31] it was 1.8; in data set [32] it was 1.7. The Ratio is given as 0.073 in [35] and 0.439 in [36]. For the same molecule, the fraction unbound at 1 µM in data set [6] was 0.3; in data set [7], 0.18; in data set [8], 0.18; in data set [24] it was 0.05.
